From PubChem
Shn3 inh set2: inhibitors of Schnurri-3 3'UTR reporter in osteoblasts | Clone20 osteoblast Shn3 3'UTR firefly luciferase, 24 h | inhibition, % at 12.5 µM | 360,000 tested, 0.52% active;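 active = mean inhibition of at least 75% with every replicate also reaching 75%; inconclusive = mean inhibition at least 75% but some replicate below; inactive = mean inhibition below 75%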;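 also: 0% = median of neutral control wells and 100% = pilot-screen positive control compound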
EWS-Fli inh: EWS/Fli transcriptional activity inhibition; 350,000 tested, 0.67% active; A673 NR0B1-luciferase reporter, viability-normalised; inhibition, % at 12.6 µM;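 active = mean inhibition of at least 50% after viability correction, with every replicate also passing that limit; inconclusive = mean reaches 50% but only one of two replicates passes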;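 also: firefly luciferase signal divided by Alamar Blue viability fluorescence both relative to DMSO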
EBV LMP1 NFkB: reduces LMP1-driven NF-kappaB luciferase signal. LMP1-induced NF-kappaB luciferase reporter cells, luminescence. inhibition, % at 12.5 µM. 350,000 tested, 0.69% active. AID 504558; in the data active = inhibition above about 41%; inconclusive = no clear call, values can overlap the other calls;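 also: 0% = neutral control wells and 100% = reference inhibitor control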
aSyn UTR inh: MLPCN primary screen, SNCA 5' untranslated region. alpha-synuclein 5'UTR reporter, inhibitor activity. inhibition, % (tested at 7.5 µM). 300,000 tested, 0.82% active; in the data active = inhibition above about 60%; inconclusive = no clear call, values can overlap the other calls;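 also: H4 neuroglioblastoma cells stably carrying SNCA 5'UTR luciferase fusion; 0% = DMSO wells and 100% = positive control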
FN deposit inh: fibronectin deposition inhibition; 350,000 tested, 0.086% active; AH1F fibroblasts, Alexa488-fibronectin deposition fluorescence, overnight; inhibition, % at 12.6 µM; AID 743247;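 active = mean inhibition across replicates of 30% or more, regardless of how many single replicates reach that level; inconclusive = mean under 30% yet at least half of replicates reach 30%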;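 also: positive control wells lacked labelled fibronectin entirely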
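Measured by – fluorescence 485/525 nm · System – AH1F fibroblast monolayer, labelled fibronectin deposition · Amount – 10000 cells per well · Buffer or medium – serum-reduced DMEM (2% serum) · Doses – single dose, pinned · Also added – fluorescent fibronectin at 24 nM final · Schedule – 1 h cell attachment, overnight exposure to compound and label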
PAX8 reporter: lowers PAX8-driven luciferase in RMG-I cells | RMG-I TPO-luciferase reporter, SteadyGlo, 24 h | inhibition, % at 12.6 µM | 360,000 tested, 1.2% active | AID 652154;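 active = mean replicate inhibition at least 60% with every replicate also reaching 60%; inconclusive = only one of the two criteria is met; inactive = mean below 60% and not all replicates reaching 60%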;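 also: luciferase light reporting Pax8 driven TPO promoter activity; plate controls were median of neutral control wells for no effect and mitoxantrone controls for full effect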
An asterisk follows results filed as active; u = inconclusive; x = no result given; ! = a repeat was not active. Shown are actives, neighbours in structure and some others; about 2.1% of the full set was active somewhere.

SMILES | Shn3 inh set2 | EWS-Fli inh | EBV LMP1 NFkB | aSyn UTR inh | FN deposit inh | PAX8 reporter
O=C1CNC[C@@H]2[C@@H](c3ccc(Br)cc3)[C@H](CO)N12 | x | -31 | x | x | 3 | -21
COC(=O)[C@@H]1[C@@H](CO)[C@@H]2Cn3c(ccc(-c4ccccc4)c3=O)[C@H]1N2S(=O)(=O)c1ccccc1C | x | 1 | x | x | x | -3
C/C=C(\C)C(=O)N[C@@H](c1ccccc1)[C@@H](O)C(=O)O[C@H]1C[C@@]2(O)[C@@H](OC(=O)c3ccccc3)C3[C@](C)(C(=O)[C@H](O)C(=C1C)C2(C)C)[C@@H](O)C[C@H]1OC[C@@]31OC(C)=O (stereo partly specified) | 2 | 57* | 18 | 98* | x | x
COC(=O)C1=C(c2cc3ccccc3o2)C[C@@H]2CC[C@H]1N2C(=O)N1CCCC1 | 50 | -3 | 12 | 32 | 4 | 5
CC[C@H]1CN2CCC1C[C@@H]2[C@@H](O)c1ccnc2ccc(OC)cc12 (stereo partly specified) | 1 | 4 | -2 | x | 5 | -14
O=C(Cc1ccccn1)N1CCCCN2[C@H](CO)[C@H](c3ccc(-c4ccccc4F)cc3)[C@@H]2C1 | x | 13 | x | x | x | 49
CCOC(=O)C1C(=O)NC2(C)CC1c1cc(OC)ccc1O2 (stereo unspecified) | 89* | x | -5 | 8 | x | x
c1ccc2c[n+](CCCCCCCCCC[n+]3ccc4ccccc4c3)ccc2c1 | x | 20 | x | x | -11 | 81*
CC(=O)OC(C)(C)/C=C/C(=O)C(C)(O)C1C(O)CC2(C)C3CC=C4C(CC(O)C(=O)C4(C)C)C3(C)C(=O)CC12C (stereo unspecified) | 85 | -4 | 12 | x | 30* | 108*
COC(=O)C[C@H]1CC[C@H]2NC[C@H](O)COC[C@@H]2O1 | x | 0 | x | x | -25 | 5
N#CC(C#N)=NNc1ccc(-n2ccc(C(F)(F)F)n2)cc1 | x | 23 | 60* | -5 | -27 | 94*
CC[n+]1c(-c2ccccc2)c2cc(N)ccc2c2ccc(N)cc21 | 40 | 13 | 6 | x | 3 | 110*
c1ccc2c(c1)[IH]c1ccccc1-2 | 91* | 31 | 24 | x | 13 | 64*
O=C(c1ccc(CNS(=O)(=O)c2ccc(Br)cc2)cc1)N1CCC2(CC1)OCCO2 | 14 | 5 | -12 | -2 | -4 | 64*
CCCN1[C@@H]2c3ccc(-c4ccccc4)c(=O)n3C[C@H]1[C@H](CO)[C@H]2C(=O)OC | x | 5 | x | x | x | 3
COC(=O)[C@@H]1[C@@H](CO)[C@@H]2Cn3c(ccc(-c4ccncc4)c3=O)[C@H]1N2S(=O)(=O)c1ccccc1C | x | 1 | x | x | x | 2
CCOP(=O)(OCC)OCC | 3 | -3 | -7 | x | x | x
CC12CC[C@H]3[C@@H](CCC4(O)C[C@H](O)CCC34/C=N/NC(=O)c3ccccc3O)C1(O)CCC2C1=CC(=O)OC1 (stereo partly specified) | -1 | 3 | -6 | 77* | -1 | 13
Oc1ccc2c3c1O[C@H]1[C@@H](O)CC[C@@]4(O)[C@@H](C2)N(CC2CCC2)CC[C@]314 | 16 | -10 | 69*! | 5 | -6 | -13
COC(=O)C[C@@H]1CC[C@H]2NC[C@H](O)COC[C@@H]2O1 | x | 0 | x | x | -2 | -8
Cc1cc(C)n(-c2ccc(NN=C(C#N)C#N)cc2)n1 | 11 | -8 | 57* | 29 | -7 | 11
COC(=O)C12OCC34C(CC5C(C)=C(O)C(=O)CC5(C)C3C(O)C1O)OC(=O)C(OC(=O)/C=C(\C)C(C)C)C24 (stereo unspecified) | 99* | 46 | 95* | x | 13 | 96*
N#Cc1ncc(N=Cc2ccc(N(CCCl)CCCl)cc2)s1 | 22 | 0 | 59* | x | 8 | 4
CC[n+]1c(/C=C/N(C)c2ccccc2)sc2ccc(Cl)cc21 | 92* | x | 20 | -12 | -12 | x
CC(C)CC#Cc1ccc([C@H]2[C@H](CO)N3CCCCN(C(=O)Cc4ccccn4)C[C@@H]23)cc1 | x | -2 | x | x | x | 7
SMILES | Shn3 inh set2 | EWS-Fli inh | EBV LMP1 NFkB | aSyn UTR inh | FN deposit inh | PAX8 reporter
CC(=O)N1C[C@@H]2C(c3ccccc3)[C@H](C1)N2C (stereo partly specified) | x | x | x | x | -6 | x
COc1ccc(CC2NCC(O)C2OC(C)=O)cc1 (stereo unspecified) | 97* | 59* | 88* | x | x | x
O=c1[nH]c(=O)n(Cc2ccccc2Cl)c(O)c1/C=C1/C=CC=N1 | 10 | 60* | 17 | -7 | -1 | 29
COc1ccc(-n2c(/C=C/c3ccc(O)cc3)nc3ccccc3c2=O)cc1 | 19 | -9 | 0 | -11 | 19 | 26
CC=Cc1ccc2n(c1=O)C[C@@H]1[C@@H](CO)[C@H](C(=O)OC)[C@H]2N1CC1CCOCC1 (mixture of isomers) | x | -13 | x | x | x | -1
O=[N+]([O-])c1ccccc1-c1cc(-c2ccccc2)cc(-c2ccccc2)[n+]1Cc1ccccc1Cl | x | 51* | x | 64* | -11 | 86*
CC(=O)OC(C)(C)/C=C/C(=O)C(C)(O)C1[C@H](O)C[C@@]2(C)C3CC=C4C(CC[C@@H](O)C4(C)C)[C@]3(CO)C(=O)C[C@]12C (stereo partly specified) | 70 | -6 | 30 | 86* | -5 | 112*
C[C@H]1CN([C@@H](C)CO)C(=O)c2c(c3ccccc3n2C)-c2ccccc2CO[C@@H]1CN(C)C(=O)Oc1ccccc1 | x | 2 | x | x | 13 | 27
C=C1C(=O)O[C@@H]2C[C@@H](C)[C@@H]3C=CC(=O)[C@@]3(C)[C@@H](O)[C@H]12 | 99* | 58* | 94* | 119* | 50* | 112*
CCC1(OC(=O)CN)C(=O)OCc2c1cc1n(c2=O)Cc2cc3ccccc3nc2-1 (stereo unspecified) | 2 | x | 81* | 103* | x | x
C=CCN1[C@@H]2CN(S(C)(=O)=O)C[C@H]1C2c1ccccc1 (stereo partly specified) | x | x | x | x | 4 | x
CCCNC(=O)[C@H]1[C@H](CO)[C@H]2Cn3c(cccc3=O)[C@@H]1N2CCC | x | 3 | x | x | x | -6
CCOc1cccc(CNCCc2c(C)[nH]c3ccc(OC(F)(F)F)cc23)c1O | u | 47 | -19 | 113* | 1 | 9
CCC(=O)N1[C@@H]2c3ccc(C4=CCCC4)c(=O)n3C[C@H]1[C@H](CO)[C@H]2C(=O)OC | x | -2 | x | x | -3 | -1
CCCCn1nnnc1C(CCc1ccccc1)N1CCC(n2c(=O)[nH]c3ccccc32)CC1 (stereo unspecified) | 18 | 15 | x | x | -4 | 81*
C/C=C/c1ccc(C2[C@@H]3CN(C(=O)C4CCC4)C[C@H]2N3)cc1 (stereo partly specified) | x | -4 | x | x | -5 | 3
C[C@H]1CCC/C=C/[C@@H]2C[C@H](O)C[C@H]2[C@H](O)/C=C/C(=O)O1 | 97* | 54* | -119 | x | -2 | 110*
C/C=C/c1ccc(C2[C@@H]3CN(Cc4cccnc4)C[C@H]2N3)cc1 (stereo partly specified) | x | 7 | x | x | -1 | 2
O=Cc1cn(Cc2cccc([N+](=O)[O-])c2)c2ccccc12 | 34 | 7 | 89* | 94* | 4 | 32
COC(COC(N)=O)C1=C(N2CC2)C(=O)C(C)=C(N2CC2)C1=O (stereo unspecified) | 70 | -2 | -6 | x | -2 | 12
